Measurements from paper PMC4180501 (Biochimica et biophysica acta, 2012).
Changes are numbered by the printed parent chain. Where two headings read alike, the source gives them in different places. Each block holds one molecule with its values, some of them ahead of it.

Key:
[1] = molecular target: T1, GK-W167 (W99R/W257F) (Homo sapiens, UniProt P35557, W257F/W99R); details: read-out: ATP KM; W-167; no GKA; no glycerol; ref [19]; cited from earlier work
T1 sequence (P35557 1-465 W99R/W257F): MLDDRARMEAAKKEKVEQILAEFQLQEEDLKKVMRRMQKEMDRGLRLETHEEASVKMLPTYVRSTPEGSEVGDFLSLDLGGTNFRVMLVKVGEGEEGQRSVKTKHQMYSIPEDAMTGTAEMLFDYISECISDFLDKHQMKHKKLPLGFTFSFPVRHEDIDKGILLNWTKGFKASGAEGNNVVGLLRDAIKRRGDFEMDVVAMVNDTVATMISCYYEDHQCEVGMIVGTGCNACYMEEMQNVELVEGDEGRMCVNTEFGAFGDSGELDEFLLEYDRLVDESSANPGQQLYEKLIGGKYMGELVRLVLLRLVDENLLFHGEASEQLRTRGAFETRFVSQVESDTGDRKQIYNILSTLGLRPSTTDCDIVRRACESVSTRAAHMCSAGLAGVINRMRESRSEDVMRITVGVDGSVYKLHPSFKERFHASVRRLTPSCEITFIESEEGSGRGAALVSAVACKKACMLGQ

[2] = molecular target: T2, GK- W257 (W99R/W167F) (Homo sapiens, UniProt P35557, W167F/W99R); test: NADP+-coupled spectrophotometric kinetic assay; type: biochemical; details: read-out: ATP KM; W-257; no GKA; 30% glycerol
T2 sequence (P35557 1-465 W99R/W167F): T1 sequence (P35557 1-465 W99R/W257F) with W167F, F257W

[3] = molecular target: T3, GK-WT (Homo sapiens, UniProt P35557); details: read-out: ATP KM, no GKA, no glycerol, ref [19]; cited from earlier work
T3 sequence (P35557 1-465): T1 sequence (P35557 1-465 W99R/W257F) with R99W, F257W

[4] = molecular target: T4, GK-W99 (W167F/W257F) (Homo sapiens, UniProt P35557, W167F/W257F); test: NADP+-coupled spectrophotometric kinetic assay; type: biochemical; details: read-out: ATP KM; W-99; no GKA; 30% glycerol
T4 sequence (P35557 1-465 W167F/W257F): T1 sequence (P35557 1-465 W99R/W257F) with R99W, W167F
How it was run: (§1)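 Recombinant human β-cell glucokinase single-Trp variant, expressed in E. coli as a GST fusion and sequence-verified. Catalytic parameters came from an NADP+-coupled spectrophotometric assay run with or without 30% glycerol. Hill coefficient and glucose S0.5 were obtained by fitting v/Vmax = [glucose]^H/(K′+[glucose]^H), with […].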

[5] = molecular target: T2, GK- W257 (W99R/W167F); details: read-out: ATP KM; W-257; no GKA; no glycerol; ref [19]; cited from earlier work
[6] = molecular target: T4, GK-W99 (W167F/W257F); details: read-out: ATP KM; W-99; no GKA; no glycerol; ref [19]; cited from earlier work
[7] = molecular target: T3, GK-WT; test: NADP+-coupled spectrophotometric kinetic assay; type: biochemical
[8] = molecular target: T1, GK-W167 (W99R/W257F); test: NADP+-coupled spectrophotometric kinetic assay; type: biochemical; details: read-out: ATP KM; W-167; no GKA; 30% glycerol
How it was run: as §1

[9] = molecular target: T3, GK-WT; test: Urea unfolding/refolding of GK by tryptophan fluorescence
How it was run: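 GK-WT unfolding was followed by urea titration in 20 mM PO4, 50 mM KCl, 1 mM EDTA, 1 mM DTT, pH 7.3, 20 °C, ± 20% glycerol, ± 300 mM glucose. I320/I360 was read at 295 nm excitation, and ΔGu(H2O) came from a two-state fit. Reversibility was tested after 30 min in 4 or 8 M urea, then dialysis, by restoration of the spectrum and glucose response.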

[10] = molecular target: T3, GK-WT; test: DSC thermal denaturation
How it was run: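 Wild-type recombinant human GK was run by DSC at 0.3 mg/ml (6 µM) in 5 mM phosphate, 100 mM KCl, pH 7.3, in buffer or 20% glycerol, with glucose up to 300 mM. The scan was 0.25 degree/min against a protein-free reference. Tm was plotted against glucose and fit to a hyperbola for EC50. Unfolding rate constant used k=vCp/(Qt−Q) to derive activation energy.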

[11] = molecular target: T3, GK-WT; test: Temperature dependent tryptophan fluorescence; details: glycerol present, absence of glucose
How it was run: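 Tryptophan emission spectra of about 3 µM GK in 5 mM K-phosphate, pH 7.3, 100 mM KCl were recorded from 10 to 65 °C in a thermostatted, thermocouple-monitored cell. […] Line 7 also used ± 20% glycerol. Denaturation was followed as the I320/I360 ratio and its temperature derivative.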

Km [2]: 710 µM
Km [4]: 710 µM
Km ([7]; read-out: ATP KM, GK-WT, no GKA, 30% glycerol): 230 µM
Km [8]: 300 µM
SMILES: Nc1ncnc2c1ncn2[C@@H]1O[C@H](COP(=O)(O)OP(=O)(O)OP(=O)(O)O)[C@@H](O)[C@H]1O [ATP]
Km [1]: 780 µM
Km [3]: 460 µM
Km [5]: 3350 µM
Km [6]: 1630 µM

reversibility of GK unfolding ([9]; 4 or 8 M urea, TF studies, urea removed by dialysis): fully reversible
SMILES: NC(N)=O [urea]

ΔH thermal denaturation ([10]; GK-WT in 20% glycerol, no D-glucose): 126 kcal/mol
Tm ([10]; GK-WT in 20% glycerol, no D-glucose, DSC): 51.3 °C
Ea thermal denaturation ([10]; GK-WT, 20% glycerol, 0 mM D-glucose): 131.5 kcal/mol
Q10 of the GK reaction ([7]; presence of glycerol): 1.47
TmF [11]: 48 °C
ΔGu(H2O) of urea denaturation ([9]; GK-WT in 20% glycerol, 20°C, pH 7.3): 1.84 kcal/mol
SMILES: OCC(O)CO [glycerol]
